Data published in article PMC5008228 (Journal of Parkinson's Disease, 2016).
Several values for one entry are separate records, joined by “and”; a condition that tells them apart may be missing. Identical values can stand only once. Entries after “also recorded” stand apart in the source; their conditions may differ.

Tests used:
Format in all cases: in vivo, human
[1] = tested on: PDD or DLB participants; test: Mini Mental State Examination; settings: for MMSE score: individual participants; for MMSE score, AVG: group AVG (Screening AVG 15.4); for Average increase in MMSE: six months (24-week) compared to baseline
[2] = tested on: PDD or DLB participants; test: Scales for Outcomes in Parkinson's disease-Cognition; settings: for SCOPA-Cog (**/43) score: individual participants; for Average increase in SCOPA-Cog: six months compared to baseline
[3] = tested on: PDD or DLB participants; test: Safety and tolerability, adverse events
[4] = tested on: PDD or DLB participants; test: QTc interval by EKG; settings: returned to normal range in subsequent visits
[5] = tested on: PDD or DLB participants; test: Laboratory blood chemistry; settings: 150 mg group
In short: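 PDD or DLB participants (n = 5 at 150 mg, n = 7 at 300 mg) took oral doses daily for 24 weeks. Blood chemistry (lipids, phosphate, bilirubin, electrolytes, lipase, α-amylase, ALT, AST) plus CBC with differential were drawn every two weeks for the first two months, then monthly. EKGs and physical/neurological exams were done at the same visits.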

[6] = tested on: homovanillic acid (HVA); test: HVA measurement by ELISA
[7] = tested on: α-synuclein; test: α-synuclein sandwich ELISA in CSF and plasma; settings: for Plasma α-synuclein vs baseline: 2 months
[8] = tested on: DJ-1; test: Neurodegenerative disease magnetic bead panel, DJ-1
[9] = tested on: S100B; test: Neurodegenerative disease magnetic bead panel, S100B
[10] = tested on: Neuron Specific Enolase (NSE); test: Neurodegenerative disease magnetic bead panel, NSE; settings: 6 months
[11] = tested on: total tau; test: Neurodegenerative disease magnetic bead panel, total tau and p-tau181
[12] = tested on: Aβ40; test: Neurodegenerative disease magnetic bead panel, Aβ40
[13] = tested on: Aβ42; test: Neurodegenerative disease magnetic bead panel, Aβ42; settings: 150 mg group

Compound: Cc1cn(-c2cc(NC(=O)c3ccc(C)c(Nc4nccc(-c5cccnc5)n4)c3)cc(C(F)(F)F)c2)cn1 [Nilotinib]
- MMSE score ([1]; 300 ng (sub-heading as printed) oral daily, Week-12): 29 and 26 and 25 and 28 and 1 and 6
- MMSE score ([1]; 300 ng (sub-heading as printed) oral daily, Week-16): 27 and 29 and 25 and 14 and 6 and 12
- MMSE score ([1]; 300 ng (sub-heading as printed) oral daily, Week-20): 26 and 30 and 25 and 24 and 2 and 6
- MMSE score ([1]; 300 ng (sub-heading as printed) oral daily, Week-24): 28 and 30 and 25 and 26 and 5 and 9
- MMSE score, AVG ([1]; 150 mg oral daily, Week-4): 17.4
- MMSE score ([1]; 150 mg oral daily, Week-4): 20 and 0 and 11 and 28
- MMSE score, AVG ([1]; 150 mg oral daily, Week-8): 18
- MMSE score ([1]; 150 mg oral daily, Week-8): 22 and 1 and 11 and 29 and 27
- MMSE score, AVG ([1]; 150 mg oral daily, Week-12): 18
- MMSE score ([1]; 150 mg oral daily, Week-12): 21 and 1 and 11 and 29 and 28
- MMSE score, AVG ([1]; 150 mg oral daily, Week-16): 18.6
- MMSE score ([1]; 150 mg oral daily, Week-16): 26 and 1 and 8 and 30 and 28
- MMSE score, AVG ([1]; 150 mg oral daily, Week-20): 18.4
- MMSE score ([1]; 150 mg oral daily, Week-20): 26 and 1 and 10 and 30 and 25
- MMSE score, AVG ([1]; 150 mg oral daily, Week-24): 19.25
- MMSE score ([1]; 150 mg oral daily, Week-24): 23 and 2 and 29
- Average increase in MMSE ([1]; 150 mg oral daily): 3.85 points
- Average increase in MMSE ([1]; 300 mg oral daily): 3.5 points
- SCOPA-Cog (**/43) score, AVG ([2]; 150 mg oral daily, Week-8, group AVG (Screening AVG 9.4)): 10
- SCOPA-Cog (**/43) score ([2]; 150 mg oral daily, Week-8): 5 and 0 and 4 and 23 and 18
- SCOPA-Cog (**/43) score, AVG ([2]; 150 mg oral daily, Week-20, group AVG (Screening AVG 9.4)): 9.6
- SCOPA-Cog (**/43) score ([2]; 150 mg oral daily, Week-20): 3 and 1 and 0 and 26 and 18
- SCOPA-Cog (**/43) score, AVG ([2]; 150 mg oral daily, Week-24, group AVG (Screening AVG 9.4)): 11.25
- SCOPA-Cog (**/43) score ([2]; 150 mg oral daily, Week-24): 4 and 0 and 23 and 18
- Average increase in SCOPA-Cog ([2]; 150 mg oral daily): 1.85 points
- SCOPA-Cog (**/43) score, AVG ([2]; 300 mg oral daily, Week-8, group AVG (Screening AVG 10.33)): 12.17
- SCOPA-Cog (**/43) score ([2]; 300 mg oral daily, Week-8): 22 and 30 and 11 and 9 and 0 and 1
- SCOPA-Cog (**/43) score, AVG ([2]; 300 mg oral daily, Week-20, group AVG (Screening AVG 10.33)): 13.3
- SCOPA-Cog (**/43) score ([2]; 300 mg oral daily, Week-20): 21 and 30 and 19 and 10 and 0
- SCOPA-Cog (**/43) score, AVG ([2]; 300 mg oral daily, Week-24, group AVG (Screening AVG 10.33)): 12.33
- SCOPA-Cog (**/43) score ([2]; 300 mg oral daily, Week-24): 22 and 31 and 10 and 0 and 1
- Average increase in SCOPA-Cog ([2]; 300 mg oral daily): 2 points
- Serious adverse events (one participant each) ([3]; 150 mg group, n = 5): hospitalized with pneumonia and UTI
- Serious adverse events (one participant each) ([3]; 300 mg group, n = 7): withdrawn at week 4 and diagnosed with myocardial infarct and left bundle block; also recorded: hospitalized with urinary tract infection (UTI)
- Safety and tolerability ([3]; once daily oral 150 mg or 300 mg, subjects with PDD or DLB): may be safe and tolerated
- QTc finding in participant NIL 8 ([4]; 150 mg group): slight QTc prolongation >450 ms at week 8
- QTc finding in participant NIL 15 ([4]; 300 mg group): two episodes of QTc prolongation >450 ms at week 2 and week 8
- AEs below normal range of alanine aminotransferase (ALT) level (<100%) [5]: three
- CSF homovanillic acid (HVA) vs baseline ([6]; 150 mg group, 2 months, t-test): significantly increased
- CSF homovanillic acid (HVA) vs baseline ([6]; 150 mg group, 6 months): remained elevated (non-significant)
- CSF homovanillic acid (HVA) vs baseline ([6]; 300 mg group, 6 months): significantly increased
- Plasma α-synuclein at 6 months compared to 2 months ([7]; 150 mg group): significantly higher
- CSF α-synuclein vs baseline ([7]; 150 mg group, 2 and 6 months): slightly reduced
- Plasma α-synuclein vs baseline ([7]; 150 mg group): slightly reduced
- CSF α-synuclein at 2 months compared to 6 months ([7]; 150 mg group, t-test): significantly (t-test) lower
- Plasma α-synuclein vs baseline ([7]; 300 mg group): significantly reduced
- Plasma α-synuclein ([7]; 300 mg group, 6 months): returned to baseline
- CSF α-synuclein ([7]; 300 mg group, between baseline, 2 and 6 months): unaltered
- CSF DJ-1 ([8]; 150 mg group): trended towards a decrease
- CSF DJ-1 vs baseline ([8]; 300 mg group, six months): significantly reduced
- CSF S100B level ([9]; 150 mg group): gradually reduced
- CSF S100B level ([9]; 300 mg group): gradually reduced
- CSF NSE level vs baseline ([10]; 150 mg group): significantly reduced
- CSF NSE level vs baseline ([10]; 300 mg group): significantly reduced
- CSF total tau vs baseline ([11]; 150 mg group, 2 months): significantly reduced
- CSF total tau vs baseline ([11]; 300 mg group, 6 months): significantly reduced
- CSF Aβ40 ([12]; 150 mg group): No changes
- CSF Aβ40 vs baseline ([12]; 300 mg group, 6 months): significantly reduced
- CSF Aβ42 [13]: No changes
